Assay outcomes: PubChem, several laboratories
This is a sample that favours compounds with a hit; in the whole collection about 1.5% have one here.
UCH37 inh – inhibitors of human UCH37 deubiquitinase, primary screen, biochemical, Ub-AMC cleavage, fluorescence | Ubiquitin carboxyl-terminal hydrolase isozyme L5 (Homo sapiens), Q9Y5K5 | purified proteasome/UCH37 | inhibition, % (no concentration beside the values) | actives 0.33% (n = 330,000);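 active = mean inhibition over replicate wells above about 20%, limit read from the data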
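Material: Human UCH37 enzyme supplied as purified proteasome complex | Schedule: 30 min compound-proteasome preincubation then 25 min substrate reaction, room temperature | Detection: AMC fluorescence from Ub-AMC cleavage, excitation 355 nm, emission 460 nm | Benchmarks: Wells without proteasome as full block, compound-free enzyme plus substrate as uninhibited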
Apaf-1 inh – inhibitors of human Apaf-1 apoptosome, primary screen, biochemical, DEVD-Rh110 fluorescence, uHTS; reconstituted apoptosome caspase-3 activity; inhibition, % at 20 µM; actives 0.71% (n = 330,000); active = inhibition of at least 40% at 20 µM
Target sequence (O14727 whole entry, looked up): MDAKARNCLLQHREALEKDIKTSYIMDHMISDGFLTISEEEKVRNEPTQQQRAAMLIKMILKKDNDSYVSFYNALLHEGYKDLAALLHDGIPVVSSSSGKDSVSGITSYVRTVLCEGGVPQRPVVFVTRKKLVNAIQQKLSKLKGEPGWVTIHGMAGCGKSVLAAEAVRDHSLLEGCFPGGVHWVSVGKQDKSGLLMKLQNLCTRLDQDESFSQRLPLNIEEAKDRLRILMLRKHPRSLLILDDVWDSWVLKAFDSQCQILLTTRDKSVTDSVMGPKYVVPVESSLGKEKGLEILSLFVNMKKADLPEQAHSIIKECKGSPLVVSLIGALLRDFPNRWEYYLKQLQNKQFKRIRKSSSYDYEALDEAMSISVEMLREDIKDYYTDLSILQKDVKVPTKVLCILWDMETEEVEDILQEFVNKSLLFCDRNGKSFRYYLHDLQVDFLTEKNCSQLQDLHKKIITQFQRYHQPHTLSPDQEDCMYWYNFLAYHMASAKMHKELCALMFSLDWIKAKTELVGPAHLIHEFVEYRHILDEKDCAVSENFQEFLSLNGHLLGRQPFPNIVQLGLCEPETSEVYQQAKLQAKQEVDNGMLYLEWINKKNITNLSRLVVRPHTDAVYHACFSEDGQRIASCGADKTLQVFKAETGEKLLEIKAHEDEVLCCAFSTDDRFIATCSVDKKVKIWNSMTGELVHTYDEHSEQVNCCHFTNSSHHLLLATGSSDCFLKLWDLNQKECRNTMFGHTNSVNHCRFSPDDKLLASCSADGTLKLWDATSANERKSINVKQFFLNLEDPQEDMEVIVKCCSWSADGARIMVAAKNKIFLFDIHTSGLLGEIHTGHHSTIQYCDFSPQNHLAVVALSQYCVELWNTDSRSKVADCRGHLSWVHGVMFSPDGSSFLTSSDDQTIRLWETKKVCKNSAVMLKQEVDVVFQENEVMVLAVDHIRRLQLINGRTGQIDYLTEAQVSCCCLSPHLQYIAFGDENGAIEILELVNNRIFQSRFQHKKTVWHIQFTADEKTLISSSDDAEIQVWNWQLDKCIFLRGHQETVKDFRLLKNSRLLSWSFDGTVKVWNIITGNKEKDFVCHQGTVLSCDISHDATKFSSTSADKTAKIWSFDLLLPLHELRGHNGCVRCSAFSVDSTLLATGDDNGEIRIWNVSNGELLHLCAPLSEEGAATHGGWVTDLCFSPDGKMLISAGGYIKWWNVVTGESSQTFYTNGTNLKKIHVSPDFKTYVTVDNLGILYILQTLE
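Material: reconstituted apoptosome with Apaf-1, cytochrome c, caspase-9, procaspase-3, dATP; medium: pH 7.5 Hepes buffer with CHAPS, BSA, DTT; also added: cytochrome c and DEVD-Rh110 substrate; timing: 30 min plus 50 min, RT; signal: Rh110 fluorescence intensity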
PREPL inh – PREPL enzyme inhibitors, primary screen, biochemical, fluorescence polarization; Prolyl endopeptidase-like (Homo sapiens), Q4J6C6; recombinant PREPL, fluorescence polarization activity-based probe; inhibition, % at 5.96 µM; actives 0.68% (n = 320,000); AID 2751, 2010; in the data active = inhibition above about 43%
UBC13 inh – UBC13 polyubiquitin chain formation inhibitors, primary screen, biochemical, TR-FRET, uHTS | inhibition, % at 20 µM | AID 485273, 2010 | actives 0.47% (n = 330,000); in the data active = inhibition above about 45%, passing the limit was not always enough
Apaf-1 inh conf – Apaf-1 inhibitors, single-dose retest, confirmation, biochemical, fluorescence, DEVD-Rh110, 20 µM | shares compounds with Apaf-1 inh | reconstituted apoptosome, caspase-3 DEVD-Rh110 fluorescence | inhibition, % at 20 µM | actives 25% (n = 1,800) | AID 504614, 2011;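 active = mean inhibition of at least 40% at 20 µM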
Rh110 interf inh – Rh110 fluorescence interference by putative Apaf-1 inhibitors, confirmation, artefact control for Apaf-1 inhibitor project, biochemical, 20 µM; shares compounds with Apaf-1 inh; quenched caspase reaction; activation (fluorescence interference), % at 20 µM; 1,800 tested, under 10 active;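 active = signal rise of 40% or more at 20 µM, treated as a fluorescence artifact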
Fluor interf inh – fluorescence interference of Apaf-1 inhibitor hits, dose response, artefact control for Apaf-1 inhibitor project; 460 tested, under 10 active; fluorescence interference counterscreen, Apaf-1 assay format; IC50, µM; shares compounds with Apaf-1 inh; AID 588538, 2011; call rule not given here
UCH37 reconfirm – retest of human UCH37 deubiquitinase inhibitors, confirmation, biochemical, Ub-AMC cleavage rate, fluorescence. Proteasome-bound UCH37. actives 27% (n = 480). inhibition, % at 20 µM. AID 624100, 2012. shares compounds with UCH37 inh;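 active = average inhibition over replicates above about 50%, so the earlier screening hit is confirmed, limit read from the data; inactive = the rest, counted as false positives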;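 also: based on cleavage rate fitted by regression over a 30 min kinetic read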
Large screens that a line does not name were inactive (follow-up assays come after a bar, where shown); ! = not confirmed by another sample.

COc1ccc(C(C[N+](=O)[O-])c2c(C)[nH]n(-c3ccccc3)c2=O)cc1 (stereo not drawn)	UCH37 inh 77.1, Apaf-1 inh 95.8 | Apaf-1 inh conf 64.7 | Rh110 interf inh inactive | Fluor interf inh inactive | UCH37 reconfirm inactive
FC(F)(F)C1=Nc2cccc3cccc(c23)N1	UCH37 inh 56.9, Apaf-1 inh 66.1 (no result: PREPL inh) | Apaf-1 inh conf 63.3 | Rh110 interf inh inactive | Fluor interf inh inactive | UCH37 reconfirm inactive
Nc1cccc([N+](=O)[O-])c1	none
c1coc(-c2nnc3sc(Cc4cccs4)nn23)c1	none
O=C(NN=C/C=C/c1ccccc1)C1CC1(c1ccccc1)c1ccccc1 (stereo not drawn)	none (no result: Apaf-1 inh, PREPL inh, UBC13 inh)
COC(=O)c1ccccc1NC1=C/C(=N\S(=O)(=O)c2cccs2)c2ccccc2C1=O	UCH37 inh 29.8, Apaf-1 inh 91.9 | Apaf-1 inh conf 94.1 | Rh110 interf inh inactive | Fluor interf inh inactive | UCH37 reconfirm 54.5!
COCCCNC(=O)c1cn(CC(C)C)c(=O)c2c1c1ccccc1n2C	none
Cc1ccc(S(=O)(=O)/N=C2\C=C(Nc3ccc(O)cc3)C(=O)c3ccccc32)cc1	UCH37 inh 48.5, Apaf-1 inh 95.5 | Apaf-1 inh conf 97.0 | Rh110 interf inh inactive | Fluor interf inh inactive | UCH37 reconfirm inactive
CC(C)=CCC1=C(OCC(=O)O)C(=O)c2ccccc2C1=O	UCH37 inh 80.7, Apaf-1 inh 95.3 | Apaf-1 inh conf 88.2 | Rh110 interf inh inactive | Fluor interf inh inactive | UCH37 reconfirm inactive
CC1CCCC(NC(=O)COC(=O)c2ccc([N+](=O)[O-])s2)C1C (stereo not drawn)	UCH37 inh 77.9, Apaf-1 inh 41.5 | Apaf-1 inh conf inactive | Rh110 interf inh inactive | UCH37 reconfirm 84.8
CCN1/C(=C/C(C)=C/c2sc3ccccc3[n+]2CC)Sc2ccccc21	UCH37 inh 27.6, Apaf-1 inh 52.7 | Apaf-1 inh conf 60.6 | Rh110 interf inh inactive | Fluor interf inh 51.2 | UCH37 reconfirm inactive
CC(=O)C(=NNc1ccc(Cl)cc1Cl)Sc1cccc2cccnc12	none (no result: Apaf-1 inh, PREPL inh, UBC13 inh)
CCc1cc[n+](C2=C([O-])c3ccccc3C(=O)/C2=N\S(=O)(=O)c2cccs2)cc1	UCH37 inh 56.6, Apaf-1 inh 68.2 | Apaf-1 inh conf 63.5 | Rh110 interf inh inactive | Fluor interf inh inactive | UCH37 reconfirm 62.3
CC(=O)Nc1ccc(C(=O)NC(C)c2ccc(-n3ccnc3)cc2)cc1 (stereo not drawn)	none
CC1CCCC(NC(=O)COC(=O)c2ccccc2[N+](=O)[O-])C1C (stereo not drawn)	none
Cc1ccc(C(=O)NNc2cc(N3CCCC3)nc(N3CCCC3)n2)cc1	UCH37 inh 49.3, Apaf-1 inh 97.0 | Apaf-1 inh conf 88.7 | Rh110 interf inh inactive | Fluor interf inh inactive | UCH37 reconfirm 50.1
CC(C)(C)c1ccc(S(=O)(=O)ON=C2CCCCC2c2ccc([N+](=O)[O-])cc2[N+](=O)[O-])cc1 (stereo not drawn)	none (no result: Apaf-1 inh, PREPL inh, UBC13 inh)
CCCCn1cnc2c(c(-c3ccccc3)c(-c3ccccc3)n2Cc2ccco2)c1=N	none
CC(CCc1ccco1)=NNC(=O)CCC(=O)Nc1cccc(Cl)c1	none (no result: Apaf-1 inh, PREPL inh, UBC13 inh)
O=C(NN=c1c(=O)c2ccccc2c1=O)c1ccccc1	UCH37 inh 79.3, Apaf-1 inh 96.4 | Apaf-1 inh conf 98.2 | Rh110 interf inh inactive | Fluor interf inh inactive | UCH37 reconfirm 76.6
O=C1C=C(N2CCOCC2)c2ccccc2C1=O	UCH37 inh 97.4, Apaf-1 inh 98.2 | Apaf-1 inh conf 99.6 | Rh110 interf inh inactive | Fluor interf inh inactive | UCH37 reconfirm 130.5
Cc1ccc(NC2=C(NCCO)C(=O)c3ccccc3C2=O)cc1	UCH37 inh 26.2, Apaf-1 inh 78.1 | Apaf-1 inh conf 61.2 | Rh110 interf inh inactive | Fluor interf inh inactive | UCH37 reconfirm inactive
CCn1cc(C=NNC(=O)c2cc3c(ccc4ccccc43)o2)c2ccccc21	none (no result: Apaf-1 inh, PREPL inh, UBC13 inh)
O=C(NN=Cc1cccc([N+](=O)[O-])c1)C1CC1c1ccccc1 (stereo not drawn)	none (no result: Apaf-1 inh, PREPL inh, UBC13 inh)
O=C(CCNC(=O)c1ccc(Cl)cc1)NCCCN1CCOCC1	Apaf-1 inh 48 | Apaf-1 inh conf inactive | Rh110 interf inh inactive
CC(C)COc1ccc(-c2nnc(-c3ccco3)o2)cc1	none
CCC(=O)N1CCN(c2ccc(NC(=O)c3cc4ccccc4o3)cc2Cl)CC1	none
Cc1onc(-c2ccccc2)c1C(=O)NN=Cc1cn(C)c2ccccc12	none (no result: Apaf-1 inh, PREPL inh, UBC13 inh)
O=C(NN=Cc1ccc(OC(F)F)cc1)c1cc[n+]([O-])cc1	none (no result: Apaf-1 inh, PREPL inh, UBC13 inh)
Cc1[nH]n(-c2ccccc2)c(=O)c1C(C[N+](=O)[O-])c1ccccc1Cl (stereo not drawn)	UCH37 inh 30.0, Apaf-1 inh 79.1 | Apaf-1 inh conf inactive | Rh110 interf inh inactive | UCH37 reconfirm inactive
CC(=O)N(C1=C(Cl)C(=O)c2ccccc2C1=O)C1CCCCC1	UCH37 inh 44.1, Apaf-1 inh 85.4 | Apaf-1 inh conf 90.0 | Rh110 interf inh inactive | Fluor interf inh inactive | UCH37 reconfirm 53.7
Cc1ncsc1CCOC(=O)c1ccc(Cl)cc1	none
O=C(O)c1cccc(NC2=C(N3CCOCC3)C(=O)c3ccccc3C2=O)c1	UCH37 inh 28.1, Apaf-1 inh 84.4 | Apaf-1 inh conf 80.6 | Rh110 interf inh inactive | Fluor interf inh inactive | UCH37 reconfirm inactive
[O-][n+]1cccc2c(Br)cc(Br)c(O)c21	UCH37 inh 45.3, Apaf-1 inh 72.9 | Apaf-1 inh conf inactive | Rh110 interf inh inactive | UCH37 reconfirm inactive
COc1ccc(C(C[N+](=O)[O-])c2c(C)cc3ccccn23)cc1 (stereo not drawn)	none
CC1=C(C)C(=O)C(N2CCOCC2)=CC1=O	none (no result: Apaf-1 inh, PREPL inh, UBC13 inh)
CC(=O)N(C1=C(N)C(=O)c2ccccc2C1=O)c1ccccc1	UCH37 inh 37.2, Apaf-1 inh 67.4 | Apaf-1 inh conf 81.3 | Rh110 interf inh inactive | Fluor interf inh inactive | UCH37 reconfirm inactive
Nc1cccc2nsnc12	Apaf-1 inh 68 | Apaf-1 inh conf inactive | Rh110 interf inh inactive
Cc1ccc(-c2n[nH]c(=S)n2N=Cc2ccc(C)o2)cc1	none (no result: Apaf-1 inh, PREPL inh, UBC13 inh)
